Source: ChEMBL document CHEMBL1149183, “Novel benzo[1,4]diazepin-2-one derivatives as endothelin receptor antagonists” (J Med Chem, 2004)

Assays:
Endothelin receptor [1] = biological target: T1, Endothelin receptor (Rattus norvegicus, UniProt P26684+P21451); test: Inhibitory potency at native endothelin A and endothelin B receptors by inhibiting endothelin-1 contractions of rat aortic rings; assay type: functional
T1 sequence (P26684 whole entry): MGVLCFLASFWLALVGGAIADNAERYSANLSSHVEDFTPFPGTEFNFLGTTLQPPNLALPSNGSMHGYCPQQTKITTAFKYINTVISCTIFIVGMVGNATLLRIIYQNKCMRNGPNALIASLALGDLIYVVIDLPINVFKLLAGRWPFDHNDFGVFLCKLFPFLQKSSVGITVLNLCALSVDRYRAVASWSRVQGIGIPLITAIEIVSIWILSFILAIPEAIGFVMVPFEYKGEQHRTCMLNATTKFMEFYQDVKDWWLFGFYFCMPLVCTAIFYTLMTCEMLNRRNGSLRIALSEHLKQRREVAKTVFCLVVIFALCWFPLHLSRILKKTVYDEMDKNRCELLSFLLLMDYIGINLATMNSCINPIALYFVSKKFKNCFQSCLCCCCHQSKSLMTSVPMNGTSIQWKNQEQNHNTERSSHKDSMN
T1 sequence (P21451 whole entry): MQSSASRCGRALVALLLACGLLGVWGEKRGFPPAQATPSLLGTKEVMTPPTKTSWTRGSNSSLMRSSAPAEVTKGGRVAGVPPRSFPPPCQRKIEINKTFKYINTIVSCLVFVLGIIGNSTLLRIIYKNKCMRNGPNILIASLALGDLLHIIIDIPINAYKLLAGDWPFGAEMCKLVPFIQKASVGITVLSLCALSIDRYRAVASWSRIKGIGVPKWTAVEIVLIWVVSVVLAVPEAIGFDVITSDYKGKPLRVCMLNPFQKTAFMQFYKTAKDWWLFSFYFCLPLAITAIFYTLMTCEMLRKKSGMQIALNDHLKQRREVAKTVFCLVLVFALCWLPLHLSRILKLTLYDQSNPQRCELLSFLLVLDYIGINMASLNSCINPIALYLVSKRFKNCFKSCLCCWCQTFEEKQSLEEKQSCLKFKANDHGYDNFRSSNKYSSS

Endothelin-1 receptor = biological target: T2, Endothelin-1 receptor (Homo sapiens, UniProt P25101); test: Antagonist activity towards human recombinant Endothelin A receptor expressed in chinese hamster ovary (CHO) cells determined using [125I]ET1 as radioligand; assay type: functional, cell-based
T2 sequence (P25101 whole entry): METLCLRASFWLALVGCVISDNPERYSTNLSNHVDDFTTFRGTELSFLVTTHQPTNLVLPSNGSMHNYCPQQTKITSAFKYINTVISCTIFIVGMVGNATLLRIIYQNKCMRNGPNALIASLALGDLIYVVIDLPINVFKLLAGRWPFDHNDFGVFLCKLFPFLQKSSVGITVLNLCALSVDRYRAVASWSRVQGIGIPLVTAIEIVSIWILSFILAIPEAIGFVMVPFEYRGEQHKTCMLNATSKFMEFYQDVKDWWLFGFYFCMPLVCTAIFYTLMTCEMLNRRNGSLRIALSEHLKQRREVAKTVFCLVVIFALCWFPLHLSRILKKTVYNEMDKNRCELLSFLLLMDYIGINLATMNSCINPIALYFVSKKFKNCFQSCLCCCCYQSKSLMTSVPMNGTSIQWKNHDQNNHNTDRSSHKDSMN

Endothelin receptor [2] = biological target: T1, Endothelin receptor; test: Inhibitory potency at native endothelin A and B receptors by inhibiting sarafotoxin Sf6 contractions of rat tracheal rings; assay type: functional
Rattus norvegicus [3] = organism: Rattus norvegicus; test: Maximum effect on reduction of mean arterial blood pressure was determined in rats; assay type: functional
How it was run: (§1)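 Single oral dose of 30 mg/kg suspended in 10% arabic gum to hypertensive Dahl salt-sensitive rats carrying telemetry for arterial pressure and heart rate; area between pre- and post-treatment pressure curves calculated; fall in mean arterial pressure and duration of action also taken from recordings.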

Rattus norvegicus [4] = organism: Rattus norvegicus; test: Duration of action of compound for reducing the blood pressure of rats was determined; assay type: functional; how it was run: as §1
Rattus norvegicus [5] = test: In vivo area between curve (ABC) as calculated from the blood pressure recordings before and after administration of 30 mg/kg to hypertensive Dahl salt sensitive rats; number of rats=6; assay type: functional; how it was run: as §1
Cytochrome P450 3A4 = Cytochrome P450 3A4 (Homo sapiens, UniProt P08684); test: Inhibition of human cytochrome P450 3A4; assay type: ADME
Sequence of Cytochrome P450 3A4 (P08684 whole entry, canonical isoform): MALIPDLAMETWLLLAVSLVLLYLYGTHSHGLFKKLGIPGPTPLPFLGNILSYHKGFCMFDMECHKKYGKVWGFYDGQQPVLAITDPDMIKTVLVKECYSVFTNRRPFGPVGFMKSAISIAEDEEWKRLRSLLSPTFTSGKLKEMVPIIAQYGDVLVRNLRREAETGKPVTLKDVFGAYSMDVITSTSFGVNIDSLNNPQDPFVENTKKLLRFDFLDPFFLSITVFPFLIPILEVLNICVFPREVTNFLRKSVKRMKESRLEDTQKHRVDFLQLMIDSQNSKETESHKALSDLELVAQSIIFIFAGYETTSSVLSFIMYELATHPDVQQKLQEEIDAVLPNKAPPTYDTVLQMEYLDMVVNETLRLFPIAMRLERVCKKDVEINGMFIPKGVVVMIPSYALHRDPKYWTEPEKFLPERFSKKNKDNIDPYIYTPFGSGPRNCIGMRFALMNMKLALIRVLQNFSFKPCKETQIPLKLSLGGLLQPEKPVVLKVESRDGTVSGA
How it was run: (§2)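 Human liver microsomes with isoform marker reactions near substrate Km: diclofenac 4'-hydroxylation (2C9), dextromethorphan […] (2D6), midazolam 1'-hydroxylation (3A4); metabolite formation by LC-MS/MS; IC50 reported.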

Cytochrome P450 2D6 = Cytochrome P450 2D6 (Homo sapiens, UniProt P10635); test: Inhibition of human cytochrome P450 2D6; assay type: ADME; how it was run: as §2
Sequence of Cytochrome P450 2D6 (P10635 whole entry): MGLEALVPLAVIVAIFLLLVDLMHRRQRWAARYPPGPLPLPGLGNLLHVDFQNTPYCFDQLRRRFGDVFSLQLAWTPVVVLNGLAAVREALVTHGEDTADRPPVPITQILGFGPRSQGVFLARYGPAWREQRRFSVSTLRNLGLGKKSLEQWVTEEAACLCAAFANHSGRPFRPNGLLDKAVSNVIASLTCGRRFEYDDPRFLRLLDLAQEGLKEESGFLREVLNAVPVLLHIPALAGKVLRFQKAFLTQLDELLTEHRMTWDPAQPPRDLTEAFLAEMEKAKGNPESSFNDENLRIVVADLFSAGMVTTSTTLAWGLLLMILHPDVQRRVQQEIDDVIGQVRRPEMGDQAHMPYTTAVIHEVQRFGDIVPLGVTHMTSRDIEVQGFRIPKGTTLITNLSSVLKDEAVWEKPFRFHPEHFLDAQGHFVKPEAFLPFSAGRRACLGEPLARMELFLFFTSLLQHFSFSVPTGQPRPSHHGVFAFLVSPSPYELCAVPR

[6] = Log D value was evaluated; assay type: physicochemical; conditions: octanol/water, pH 7.4; read-out: Log D7.4
How it was run: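 Shake-flask partition, n-octanol versus aqueous phase buffered to pH 7.4 (67 mM KH2PO4/67 mM Na2HPO4), volume ratio 1:9; both phases assayed by HPLC.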

[7] = biological target: T3, Endothelin receptor type B (Homo sapiens, UniProt P24530); test: Antagonist activity towards human recombinant Endothelin B receptor expressed in chinese hamster ovary (CHO) cells determined using [125I]ET1 as radioligand; assay type: functional, cell-based
T3 sequence (P24530 whole entry): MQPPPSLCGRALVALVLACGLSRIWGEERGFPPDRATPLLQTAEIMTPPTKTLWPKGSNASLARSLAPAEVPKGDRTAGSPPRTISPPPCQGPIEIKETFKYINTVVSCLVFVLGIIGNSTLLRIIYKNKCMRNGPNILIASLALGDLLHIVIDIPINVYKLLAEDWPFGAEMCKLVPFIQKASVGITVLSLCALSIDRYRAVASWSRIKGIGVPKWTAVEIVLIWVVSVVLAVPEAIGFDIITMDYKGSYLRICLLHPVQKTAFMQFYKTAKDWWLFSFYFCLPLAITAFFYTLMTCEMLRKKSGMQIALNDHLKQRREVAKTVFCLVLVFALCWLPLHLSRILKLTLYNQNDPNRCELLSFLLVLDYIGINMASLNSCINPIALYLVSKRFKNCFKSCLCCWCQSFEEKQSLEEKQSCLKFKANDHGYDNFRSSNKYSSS

Cytochrome P450 2C9 = Cytochrome P450 2C9 (Homo sapiens, UniProt P11712); test: Inhibition of human cytochrome P450 2C9; assay type: ADME; how it was run: as §2
Sequence of Cytochrome P450 2C9 (P11712 whole entry): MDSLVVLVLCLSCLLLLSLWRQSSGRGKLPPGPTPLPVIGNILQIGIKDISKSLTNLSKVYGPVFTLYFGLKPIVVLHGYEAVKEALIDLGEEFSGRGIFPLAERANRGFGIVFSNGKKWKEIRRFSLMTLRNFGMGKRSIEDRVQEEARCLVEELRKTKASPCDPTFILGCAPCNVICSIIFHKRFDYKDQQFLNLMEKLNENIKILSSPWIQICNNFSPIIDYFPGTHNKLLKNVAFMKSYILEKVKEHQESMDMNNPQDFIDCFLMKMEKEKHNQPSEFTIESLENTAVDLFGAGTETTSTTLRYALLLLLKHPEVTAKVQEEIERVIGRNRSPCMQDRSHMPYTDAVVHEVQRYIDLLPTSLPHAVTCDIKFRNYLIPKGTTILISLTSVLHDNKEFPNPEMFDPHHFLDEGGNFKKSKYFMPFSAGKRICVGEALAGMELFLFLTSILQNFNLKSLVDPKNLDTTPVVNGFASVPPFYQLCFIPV

Rattus norvegicus [8] = test: In vivo area between curve (ABC) as calculated from the blood pressure recordings before and after administration of 30 mg/kg to hypertensive Dahl salt sensitive rats; number of rats=14; assay type: functional; how it was run: as §1
Rattus norvegicus [9] = test: In vivo area between curve (ABC) as calculated from the blood pressure recordings before and after administration of 30 mg/kg to hypertensive Dahl salt sensitive rats; number of rats=10; assay type: functional; how it was run: as §1
Rattus norvegicus [10] = test: In vivo area between curve (ABC) as calculated from the blood pressure recordings before and after administration of 30 mg/kg to hypertensive Dahl salt sensitive rats; number of rats=12; assay type: functional; how it was run: as §1
Rattus norvegicus [11] = test: In vivo area between curve (ABC) as calculated from the blood pressure recordings before and after administration of 30 mg/kg to hypertensive Dahl salt sensitive rats; number of rats=15; assay type: functional; how it was run: as §1

Compound	pA2 (Endothelin receptor [1])	IC50 (Endothelin-1 receptor) [nM]	pA2 (Endothelin receptor [2])	Max effect (Rattus norvegicus [3]) [mmHg]	Duration of action (Rattus norvegicus [4]) [h]	ABC (Rattus norvegicus [5]) [mmHg·h]	IC50 (Cytochrome P450 3A4) [nM]	IC50 (Cytochrome P450 2D6) [nM]	logD [6]	IC50 [7] [nM]	IC50 (Cytochrome P450 2C9) [nM]	ABC (Rattus norvegicus [8]) [mmHg·h]	ABC (Rattus norvegicus [9]) [mmHg·h]	ABC (Rattus norvegicus [10]) [mmHg·h]	ABC (Rattus norvegicus [11]) [mmHg·h]
COC(c1ccccc1)(c1ccccc1)[C@H](Oc1nc(C)cc(C)n1)C(=O)O (racemic) [AMBRISENTAN]	7.09	21.7	5.63	-17	32	409	–	–	–	–	–	–	–	–	–
Cc1cc(C)cc(O[C@H](C(=O)O)[C@@]2(c3ccccc3)NCC(=O)N(Cc3c(F)cc(F)cc3F)c3ccccc32)c1 (racemic)	8.27	17.2	7.02	-28	32	–	14000	> 50000	2.1	565	15000	483	–	–	–
Cc1cc(C)nc(O[C@H](C(=O)O)[C@@]2(c3ccccc3)NCC(=O)N(Cc3c(F)cc(F)cc3F)c3ccccc32)n1 (racemic)	8.18	2.5	6.18	-21	54	–	41000	> 50000	0.4	83.6	> 50000	–	674	–	–
CCCCc1cccc([C@]2([C@H](Oc3nc(C)cc(C)n3)C(=O)O)NCC(=O)N(Cc3c(F)cccc3Cl)c3ccccc32)c1 (racemic)	8.72	7.6	7.88	-23	36	–	–	–	–	7.1	–	–	–	409	–
Cc1cc(C)nc(O[C@H](C(=O)O)[C@@]2(c3cccc(-c4ccccc4)c3)NCC(=O)N(Cc3c(Cl)cccc3Cl)c3ccccc32)n1 (racemic)	8.98	16.9	7.37	-15	18	–	–	–	–	25	–	–	–	200	–
Cc1cc(C)cc(O[C@H](C(=O)O)[C@@]2(c3ccccc3)NCC(=O)N(Cc3c(F)cccc3Cl)c3ccccc32)c1 (racemic)	6.59	18.9	6.89	-13	30	–	–	–	–	184	–	–	–	267	–
Cc1cc(C)nc(O[C@H](C(=O)O)[C@@]2(c3cccc(-c4ccccc4)c3)NCC(=O)N(Cc3c(F)cc(F)cc3F)c3ccccc32)n1 (racemic)	9.03	7.9	7.07	-12	24	–	7000	> 50000	1.8	89.8	28000	–	–	–	250
CCCCc1cccc([C@]2([C@H](Oc3nc(C)cc(C)n3)C(=O)O)NCC(=O)N(Cc3c(F)cc(F)cc3F)c3ccccc32)c1 (racemic)	8.36	13.9	7.72	-13	18	214	5000	> 50000	2.3	33.2	15000	–	–	–	–
Cc1cc(C)nc(O[C@H](C(=O)O)[C@@]2(c3ccccc3)NCC(=O)N(C)c3ccccc32)n1 (racemic)	–	12.3	–	–	–	–	> 50000	> 50000	-2	184	> 50000	–	–	–	–
CCCCc1cccc([C@]2([C@H](Oc3nc(C)cc(C)n3)C(=O)O)NCC(=O)N(Cc3c(C)cc(C)cc3C)c3ccccc32)c1 (racemic)	7.83	18.3	7.44	-21	24	–	–	–	–	13.6	–	–	–	285	–
